Compound activity: PubChem, several laboratories
Only some compounds are listed: those with a hit (about 1.6% of all), similar ones and a draw of the others.
Apaf1 inhib: inhibitors of human Apaf-1 apoptosome. hit rate 0.71% among 330,000. AID 489030. inhibition, % at 20 µM. O14727. reconstituted apoptosome caspase-3 activity, DEVD-Rh110 fluorescence; active = inhibition of at least 40% at 20 µM;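 note: plate controls were DMSO wells for no effect and DEVD-CHO caspase inhibitor wells for full effect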
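System – cell-free apoptosome with Apaf-1, procaspase-3 and caspase-9 · Buffer or medium – pH 7.5 Hepes buffer with CHAPS, BSA, DTT · Also added – cytochrome c with DEVD-Rh110 · Times – 30 min compound preincubation, 50 min activation, room temperature · Technique – Rh110 fluorescence intensity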
RAD54 branch: blocks human RAD54 Holliday junction branch migration. Q92698. FAM/BHQ fluorescence. inhibition, % at 10.4 µM. hit rate 0.14% among 360,000. AID 602329;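 active = mean normalized replicate activity at least 40 and at least half of replicates scoring 40 or more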;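 note: 0% = median of neutral control wells and 100% = median of positive control wells; inhibitors cause a drop in the FAM fluorescence signal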
FID counter: displaces DNA intercalator in HCV helicase counter-screen. hit rate 0.17% among 290,000. inhibition, % at 7.9 µM. DNA fluorescent intercalator displacement, fluorescence; in the data active = inhibition above about 37%;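 note: 0% = vehicle and 100% = reference compound; higher means more ethidium bromide displaced from hairpin DNA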
UBC13 polyUb: blocks human UBC13 polyubiquitin chain formation; TR-FRET; P61088; inhibition, % at 20 µM; hit rate 0.47% among 330,000; in the data active = inhibition above about 45%, passing the limit was not always enough
Target sequence (P61088 whole entry, looked up): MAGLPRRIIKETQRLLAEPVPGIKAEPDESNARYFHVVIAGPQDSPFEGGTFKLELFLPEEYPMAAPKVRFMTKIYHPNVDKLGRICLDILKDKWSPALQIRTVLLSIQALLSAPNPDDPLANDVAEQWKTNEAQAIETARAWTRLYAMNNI
Neddylation inh: inhibitors of human cullin neddylation; P61081+Q13564; AID 651699; hit rate 0.58% among 360,000; TR-FRET cullin neddylation, biochemical; calls only at 25 µM; in the data active = inhibition above about 36%
RAD52 anneal inh: blocks human RAD52 DNA annealing. inhibition, % at 18.7 µM. hit rate 0.46% among 360,000. AID 651710. recombinant RAD52 DNA annealing, FRET fluorescence;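 active = every replicate showing at least 50% inhibition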
Target sequence (P43351 whole entry, looked up): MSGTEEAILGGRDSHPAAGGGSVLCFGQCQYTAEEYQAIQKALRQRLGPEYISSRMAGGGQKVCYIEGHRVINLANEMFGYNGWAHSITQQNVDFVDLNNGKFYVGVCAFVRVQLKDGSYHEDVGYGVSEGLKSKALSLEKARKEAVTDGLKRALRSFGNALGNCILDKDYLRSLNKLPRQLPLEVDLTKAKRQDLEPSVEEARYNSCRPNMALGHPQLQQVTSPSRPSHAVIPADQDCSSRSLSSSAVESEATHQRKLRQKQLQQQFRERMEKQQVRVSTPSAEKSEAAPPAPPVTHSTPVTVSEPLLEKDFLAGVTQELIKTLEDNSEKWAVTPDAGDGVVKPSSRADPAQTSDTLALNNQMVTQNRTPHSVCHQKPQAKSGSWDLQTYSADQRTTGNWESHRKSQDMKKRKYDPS
Casp3 counter: counter-screen for UBC13 inhibitors: human caspase-3 inhibition | shares compounds with UBC13 polyUb | Recombinant caspase-3, Caspase-Glo 3/7 luminescence, 60 min | inhibition, % at 20 µM | hit rate 4% among 1,400 | AID 488856;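 active = mean inhibition across replicates above about 26%, limit read from the data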;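 note: plate controls were DMSO with caspase-3 for no effect and DMSO wells lacking enzyme for full effect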
UBC13 confirm: human UBC13 polyubiquitin inhibition, confirmed; hit rate 68% among 1,400; inhibition, % at 10 µM; UBC13 polyubiquitination, TR-FRET, biochemical; shares compounds with UBC13 polyUb; in the data active = inhibition above about 45%
The depositor's hits bear a star; i = inactive; / = not tested or not shown.

SMILES	Apaf1 inhib	RAD54 branch	FID counter	UBC13 polyUb	Neddylation inh	RAD52 anneal inh	Casp3 counter	UBC13 confirm
CC(C)C[C@H](N)c1cn([C@@H](Cc2cc3ccccc3[nH]2)C(=O)N2CCNCC2)nn1	-12	11	21	72*	i	/	7	77*
NS(=O)(=O)c1ccc(CCNC(=O)C2CCN(c3ncnc4c3nc3n4CCCCC3)CC2)cc1	-8	3	-29	55*	i	-9	-7	59*
CO[C@H]1CN(C)C(=O)c2cc(NC(C)=O)ccc2OC[C@H](C)N(C(=O)CC2CC2)C[C@@H]1C	/	-5	/	/	/	-2	/	/
S=C(Nc1cccc2ccccc12)Nc1cccc2ccccc12	/	-7	/	/	i	-5	/	/
COc1ccc(-c2nnc(SCC(=O)Nc3cc(F)ccc3C)o2)cc1	2	10	-4	47*	i	-3	-1	35
Cc1ccc(NC(=O)C2CCN(c3ncnc4c3nc3n4CCCCC3)CC2)cc1Cl	34	-4	-36	72*	i	-24	0	94*
CC=Cc1ccc2n(c1=O)C[C@H]1[C@H](CO)[C@@H](C(=O)NCC3CC3)N(C(C)=O)[C@@H]21 (mixture of isomers)	/	/	/	/	/	-3	/	/
O=C1c2cccc3cccc(c23)C(=O)N1CCN1CCN(CC(O)COCc2ccc(Cl)cc2)CC1 (stereo not given)	1	/	12	98*	i	/	-4	108*
COc1cccc(S(=O)(=O)Nc2ccc3c(c2)[C@H]2C[C@@H](CC(=O)NCc4cccc(F)c4)O[C@H](CO)[C@H]2O3)c1	/	1	/	/	/	-6	/	/
COc1ccc(CNC(=O)CC23CC4CC(CC(C4)C2)C3)cc1OC	-2	3	-34	4	i	-7	/	/
CC1(C)CC(=O)C2=C(C1)NC1=C(C(=O)c3ccccc31)C2c1ccc(Cl)cc1 (stereo not given)	10	/	-6	50*	i	/	-4	56*
CCOC(=O)c1c(CN2CCCCC2)oc2ccc(O)cc12	-5	5	-1	53*	i	/	0	54*
O=C(C1=C[C@@H](c2coc3ccccc3c2=O)C[C@@H](OCc2ccc(CO)cc2)O1)N1CCN(Cc2ccc3c(c2)OCO3)CC1	22	-5	-8	76*	i	-48	-1	57*
Fc1cccc(NCCc2c[nH]c3ccccc23)n1	6	10	-1	0	i	6	/	/
C[C@@H]1CCCCO[C@@H](CN(C)Cc2ccc(C(F)(F)F)cc2)[C@H](C)CN([C@H](C)CO)C(=O)c2cc(NS(=O)(=O)c3cccs3)ccc2O1	/	-8	/	/	/	-23	/	/
CCOC(=O)N1CCN(Cc2ccc3c(c2)OCO3)CC1	-7	0	-3	0	i	0	/	/
Cc1ccc(NC(=S)NCc2cccs2)cc1	-1	/	-1	52*	i	/	2	6
COc1ccc(C[C@H]2CN3C(=NC[C@@H]3Cc3ccc(O)cc3)N2CCNC(=O)c2ccc(C)c(Br)c2)cc1	33	-3	12	74*	i	23	0	56*
O=C(C[C@@H]1CC[C@@H](NC(=O)C2CCOCC2)[C@@H](CO)O1)Nc1ccccc1	/	/	/	/	/	-2	/	/
O=C1CC(c2ccc(F)cc2)C(n2cncn2)C(O)=C1C1NCCc2ccccc21 (stereo not given)	-6	-6	-38	54*	i	-3	-1	9
Cc1ccc(C(=O)NNC(=O)C2CCN(S(=O)(=O)c3ccc(Cl)cc3)CC2)cc1	2	3	-14	40	i	-17	/	/
c1ccc(-c2nc3ccccc3o2)nc1	3	3	-1	9	i	/	/	/
COc1ccccc1NC(=O)CNC(=O)CC12CC3CC(CC(C3)C1)C2	8	-7	/	80*	i	-16	3	79*
CC1CCCC(NC(=O)CSc2ncnc3ccccc23)C1C (stereo not given)	-1	10	/	46*	i	-25	3	34
COc1ccc(-n2nc(C(=O)NCC(=O)NC3CCCCC3)c3ccccc3c2=O)c(OC)c1	9	3	-36	4	i	2	/	/
SMILES	Apaf1 inhib	RAD54 branch	FID counter	UBC13 polyUb	Neddylation inh	RAD52 anneal inh	Casp3 counter	UBC13 confirm
CCC(=O)NC1=C(NC(C)c2ccccc2)C(=O)c2ccccc2C1=O (stereo not given)	5	-10	1	-72	i	/	/	/
Cc1cccc(OCc2n(CC(=O)OC3CC(C)CCC3C(C)C)c3ccccc3[n+]2C)c1 (stereo not given)	50*	/	31	59*	i	/	6	92*
COc1ccc(Cl)cc1NC(=O)CN1CCC(n2nnc3cc(C)ccc32)CC1	24	/	1	46*	i	/	-1	51*
COc1ccc(NC(=O)Nc2ccc3c(c2)C(=O)N(C)C[C@@H](OC)[C@@H](C)CN[C@H](C)CO3)cc1	/	9	/	/	/	/	/	/
COc1ccc(NC(=O)N(C)C[C@H]2Oc3cc(C#CCC(C)C)ccc3S(=O)(=O)N([C@@H](C)CO)C[C@H]2C)cc1	/	4	/	/	/	11	/	/
COCc1cc(=O)[nH]c(Nc2nc3ccccc3o2)n1	7	10	-12	81*	i	/	43*	81*
Cc1ccc2nc(N(CCCN(C)C)C(=O)c3ccc(S(=O)(=O)N4CCOCC4)cc3)sc2c1	4	2	25	15	i	9	/	/
COc1ccc(NC(=O)Nc2ccc3c(c2)[C@H]2C[C@H](CC(=O)N4CCc5ccccc5C4)O[C@@H](CO)[C@H]2O3)cc1	/	3	/	/	/	-16	/	/
CCC(=O)N1CC(=O)N2[C@H](CO)[C@@H](c3ccc(-c4ccccc4F)cc3)[C@@H]2C1	/	/	/	/	/	-11	/	/
